Data: ChEMBL document CHEMBL1649401, “Synthesis and biophysical evaluation of arylhydrazono-1H-2-indolinones as β-amyloid aggregation inhibitors” (Eur J Med Chem, 2011)
Active and inactive are the calls of the source. The calls are words filed in the database; no cut-off is given here.

Legend:
[1] = Inhibition of amyloid beta (1 to 40) aggregation at 100 uM after 2 hrs by thioflavin T based fluorometric assay
Outline: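 Aβ1-40 (HFIP-treated, lyophilized) at 30 μM in PBS (0.01 M, NaCl 0.1 M, pH 7.4) containing 2% HFIP and 10% DMSO. Incubated with inhibitor in triplicate, 2 h at 25 °C. Sample mixed with 25 μM ThT in 0.025 M phosphate pH 6.0, read at ex 440/em 485 nm. % inhibition = 100 − [(Fi − Fb)/F0]×100. Screen at 100 μM.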

[2] = Inhibition of amyloid beta (1 to 40) aggregation after 2 hrs by thioflavin T based fluorometric assay
[3] = Inhibition of amyloid beta (1 to 40) aggregation assessed as effect on extension of beta-sheet content at 5 uM after 2 days by CD spectroscopy assay
Outline: (§1)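 Samples as for TEM: 50 μM Aβ1-40, 0.217 M phosphate pH 8.0, 10% ethanol, 37 °C incubation, aliquots removed over time. Spectra 195–250 nm, 0.1 cm cell, room temperature, 0.1 nm steps, 4 nm bandwidth. Buffer/ethanol (± compound) blank subtracted. Absolute 215 nm ellipticity plotted vs incubation time.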

[4] = Inhibition of amyloid beta (1 to 40) aggregation assessed as reduction of exponential phase of thioflavin T fluorescence curve at 5 uM after 3 to 4 days
Outline: (§2)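 Aβ1-40 (50 μM) incubated alone or with compound in 0.217 M phosphate pH 8.0, 10% ethanol, 37 °C. Aliquots taken at time points over several days and analyzed by ThT fluorescence. Values expressed as percentage of the plateau fluorescence of free aggregation.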

[5] = Inhibition of amyloid beta (1 to 40) aggregation assessed as loss of beta-sheet structure up to 100 uM after up to 8 days by CD spectroscopy assay; outline: as §1
[6] = Inhibition of amyloid beta (1 to 40) aggregation assessed as effect on extension of beta-sheet content at 5 uM up to 8 days by CD spectroscopy assay; outline: as §1
[7] = Inhibition of amyloid beta (1 to 40) aggregation assessed as inhibition of extended fibrils formation at 5 uM after 7 days by transmission electron microscopic analysis
[8] = Inhibition of amyloid beta (1 to 40) aggregation assessed as loss of stable random coil arrangement of peptide up to 100 uM after up to 8 days by CD spectroscopy assay; outline: as §1
[9] = Inhibition of amyloid beta (1 to 40) aggregation assessed as reduction of autocorrelation function particles size at 5 uM after 3 days by dynamic light-scattering analysis
Outline: (§3)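 Dynamic light scattering at a 173° backscatter angle with a 633 nm laser, cell held at 37 °C. z-averaged hydrodynamic diameter obtained by second-order cumulant analysis and the Stokes–Einstein equation.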

[10] = Inhibition of amyloid beta (1 to 40) aggregation assessed as reduction of exponential phase of thioflavin T fluorescence curve at 100 uM after 3 to 4 days; outline: as §2
[11] = Inhibition of amyloid beta (1 to 40) aggregation assessed as reduction of exponential phase of thioflavin T fluorescence curve at 25 uM after 3 to 4 days; outline: as §2
[12] = Inhibition of amyloid beta (1 to 40) aggregation assessed as delay in formation of fibrils at 5 uM after 12 hrs by dynamic light-scattering analysis; outline: as §3
[13] = Inhibition of amyloid beta (1 to 40) aggregation assessed as formation of long and curly fibrils at 5 uM after 7 days by transmission electron microscopic analysis
[14] = Solubility of the compound in aqueous buffer; format: physicochemical

Structure (SMILES)	inhibition [1]	IC50 [2]	other results
Oc1[nH]c2ccccc2c1/N=N/c1ccccc1	61%		
O=C1Nc2ccc([N+](=O)[O-])cc2/C1=N/Nc1ccccc1	0%		
COc1cc2c(cc1OC)/C(=N/Nc1ccccc1)C(=O)N2	68%		
O=C1Nc2cc(O)c(O)cc2/C1=N/Nc1ccccc1		4.3 µM	
COc1ccc(N/N=C2\C(=O)Nc3ccc(OC)cc32)cc1		3.7 µM	
COc1cc2c(cc1OC)/C(=N/Nc1ccc(C(C)C)cc1)C(=O)N2		4.4 µM	
O=C1Nc2ccccc2/C1=N/Nc1cccc(Cl)c1	39%		
CC(C)c1ccc(N/N=C2\C(=O)Nc3cc(O)c(O)cc32)cc1		1.6 µM	
COc1ccc2c(c1)/C(=N/Nc1ccc(C(C)C)cc1)C(=O)N2		0.4 µM	
O=C1Nc2cc(O)ccc2/C1=N/Nc1ccccc1		22 µM	
O=C1Nc2ccccc2/C1=N/Nc1ccc(O)cc1		9.3 µM	
O=C1Nc2ccc(O)cc2/C1=N/Nc1cccc(Cl)c1		18 µM	
COc1cc2c(cc1OC)/C(=N/Nc1ccccc1Cl)C(=O)N2	68%		
COc1ccc2c(c1)/C(=N/Nc1cccc(OCc3ccccc3)c1)C(=O)N2	44%		
COc1ccc2c(c1)NC(=O)/C2=N\Nc1ccccc1		5.8 µM	
CC(C)c1ccc(N/N=C2\C(=O)Nc3ccc(O)cc32)cc1		21 µM	
COc1ccc2c(c1)/C(=N/Nc1cccc(Cl)c1)C(=O)N2	72%		
O=C1Nc2ccc(Br)cc2/C1=N/Nc1ccc(Cl)cc1	63%		
COc1ccc2c(c1)/C(=N/Nc1ccc(Cl)cc1)C(=O)N2	43%		
CC(C)c1ccc(N/N=C2\C(=O)Nc3ccccc32)cc1	64%		
O=C1Nc2cc(O)c(O)cc2/C1=N/Nc1ccc(O)cc1		24 µM	
COc1ccc2c(c1)/C(=N/Nc1ccc(C)cc1)C(=O)N2	29%		
O=C1Nc2cc(O)c(O)cc2/C1=N/Nc1ccc(Cl)cc1		17 µM	
O=C1Nc2ccc([N+](=O)[O-])cc2/C1=N/Nc1ccc(Cl)cc1	12%		
O=C1Nc2cc(Cl)c(F)cc2/C1=N/Nc1ccc(Cl)cc1	28%		
O=C1Nc2cc(O)c(O)cc2/C1=N/Nc1ccccc1Cl		11 µM	

More lines, main results first:

inhibition [1]	IC50 [2]	Structure (SMILES)	other results
29%		O=C1Nc2ccccc2/C1=N/Nc1cccc([N+](=O)[O-])c1	
71%		COc1cc2c(cc1OC)/C(=N/Nc1ccc(Cl)cc1)C(=O)N2	
57%		O=C1Nc2ccccc2/C1=N/Nc1ccc(OC(F)(F)F)cc1	
	15 µM	COc1ccc2c(c1)/C(=N/Nc1ccc(C(C)(C)C)cc1)C(=O)N2	
	22 µM	COc1ccc(N/N=C2\C(=O)Nc3cc(OC)c(OC)cc32)cc1	
61%		O=C1Nc2ccc(O)cc2/C1=N/Nc1ccc(O)cc1	
	1.1 µM	O=C1Nc2cc(O)c(O)cc2/C1=N/Nc1cccc(Cl)c1	inhibition [3]: inactive; inhibition [4]: Active; inhibition [5]: Active; inhibition [6]: Active; inhibition [7]: Active; inhibition [8]: Active; inhibition [9]: inactive; inhibition [10]: Active; inhibition [11]: Active; inhibition [12]: Active; inhibition [13]: Active; solubility [14]: soluble
56%		COc1ccc2c(c1)/C(=N/Nc1cccc(C(C)(C)C)c1)C(=O)N2	
	7.1 µM	COc1ccc2c(c1)NC(=O)/C2=N\Nc1ccc(C(C)C)cc1	
	6 µM	CC(C)c1ccc(N/N=C2\C(=O)Nc3cc(O)ccc32)cc1	
	13 µM	COc1ccc(N/N=C2\C(=O)Nc3ccccc32)cc1	
24%		O=C1Nc2ccccc2/C1=N/Nc1ccc(Cl)cc1	
44%		O=C1Nc2ccccc2/C1=N/Nc1ccccc1Cl	
52%		COc1ccc2[nH]c(O)c(/N=N/c3ccccc3)c2c1	
20%		COc1ccc2c(c1)/C(=N/Nc1ccc(OCc3ccccc3)cc1)C(=O)N2	
62%		O=C1Nc2ccc(O)cc2/C1=N/Nc1ccccc1	
52%		O=C1Nc2ccccc2/C1=N/Nc1cccc(F)c1	
	17 µM	COc1cc2c(cc1OC)/C(=N/Nc1cccc(Cl)c1)C(=O)N2	
